Published values of several laboratories.
Compare with care: the assays were run in different laboratories.
Target: Protein-tyrosine kinase 6 (PTK6, Homo sapiens, UniProt Q13882)

SMILES	assay	setting	remaining binding [%]
CN([C@@H]1CCc2c(CC(=O)O)c3cc(S(C)(=O)=O)ccc3n2C1)S(=O)(=O)c1ccc(F)cc1	cell-free assay, competition with immobilised ligand	1 µM	92
CC1CCCN1c1nccc(-c2cnn3ncccc23)n1 (stereo not drawn)	binding	1 µM	89
O=C(NCC1CCOCC1)c1n[nH]cc1NC(=O)c1c(F)cccc1F	binding, competition with immobilised ligand	1 µM	100
CN(C)c1ncnc(-c2ccc3nc(Nc4cc(CN5CCN(C(=O)CC(F)(F)F)CC5)ccn4)[nH]c3c2)c1Cl	cell-free assay, competition with immobilised ligand	1 µM	86
COc1cnc(Nc2cccc(S(N)(=O)=O)c2)nc1N1CCN(c2ccccc2)CC1	binding, competition with immobilised ligand	1 µM	100
O=C(NCCCN1CCOCC1)c1ccc(Nc2ncc(Cl)c(-c3ccc(Cl)s3)n2)cc1	binding, competition with immobilised ligand	1 µM	100
C[C@@H](c1ccc(-n2cnc3c(N)ncnc32)cc1)N1CCc2nn(C)c(Cc3ccccc3)c2C1=O	binding, competition with immobilised ligand	0.1 µM	62
C=CC(=O)N1CCC(C(=O)NCC(=O)N2CCN(c3nc(-c4cnc(N)nc4C(F)F)nc(N4CCOCC4)n3)CC2)CC1	binding, competition with immobilised ligand	1 µM	100
CS(=O)(=O)NCC[C@H](NC(=O)c1cncc2c1cnn2-c1ccc(F)cc1)c1ccnc(S(C)(=O)=O)c1	cell-free assay, competition with immobilised ligand	1 µM	96
COc1ccnn2ncc(-c3ccnc(N(C)C)n3)c12	binding	1 µM	100
c1cncc(-c2cccc(Nc3nccc(NC4CCCCC4)n3)c2)c1	binding, competition with immobilised ligand	10 µM	80
C[C@@H]1CCN(c2nccc(-c3cnn4ncccc34)n2)C1	binding	1 µM	100
Nc1c(C(=O)NCc2ccc(C(=O)NCCCC3CCCCC3)cc2)cnn1-c1ccccc1	cell-free assay, competition with immobilised ligand	0.1 µM	96
CCN1CCN(Cc2ccc(C(=O)Nc3ccc(C)c(Oc4ccc5c(c4)CC(=O)N5)c3)cc2C(F)(F)F)CC1	binding, competition with immobilised ligand	1 µM	100
O=C(c1ccc(Nc2ncc(Cl)c(-c3ccc(Cl)s3)n2)cc1)N1CCC(N2CCCC2)CC1	binding, competition with immobilised ligand	1 µM	79
Cc1cnn2ncc(-c3ccnc(N(C)C)n3)c2c1	binding	1 µM	100
CCC(=O)N[C@@H]1CC[C@H](C(=O)N(C)c2ccc(-c3nc4ccccc4o3)cc2)C1	cell-free assay, competition with immobilised ligand	1 µM	90
c1cnn2ncc(-c3ccnc(N4CCC45COC5)n3)c2c1	binding	1 µM	83
COc1ncc2cc3ccccc3nc2c1C#N	cell-free assay, competition with immobilised ligand	5 µM	100
CN(CCCC(F)(F)F)c1nccc(-c2cnn3ncccc23)n1	binding	1 µM	97
C[C@H](c1ccc(F)cc1)N(Cc1cccc(C(=O)O)c1)C(=O)c1cnc2ccccc2c1	cell-free assay, competition with immobilised ligand	1 µM	83
